Screens from PubChem.
KLK5 inh: blocks human kallikrein 5 protease activity | recombinant hK5, fluorogenic AMC substrate cleavage | inhibition, % at 5 µM | 0.59% of 210,000 active | AID 873;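 active means inhibition of 40% or more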;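 further: 0% = enzyme controls without compound and 100% = no-enzyme blanks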
FXIa inh 1536: factor XIa (human) inhibition; P03951; purified FXIa, Boc-Glu-Ala-Arg-AMC fluorogenic substrate; inhibition, % at 5 µM; 0.14% of 220,000 active; AID 798;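 active means inhibition of at least 40%; inactive means inhibition below 40%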;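 further: fluorescence of freed AMC excited at 355 nm; 0% = enzyme without compound and 100% = no enzyme blank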
Target sequence (P03951 19-387 limits assumed): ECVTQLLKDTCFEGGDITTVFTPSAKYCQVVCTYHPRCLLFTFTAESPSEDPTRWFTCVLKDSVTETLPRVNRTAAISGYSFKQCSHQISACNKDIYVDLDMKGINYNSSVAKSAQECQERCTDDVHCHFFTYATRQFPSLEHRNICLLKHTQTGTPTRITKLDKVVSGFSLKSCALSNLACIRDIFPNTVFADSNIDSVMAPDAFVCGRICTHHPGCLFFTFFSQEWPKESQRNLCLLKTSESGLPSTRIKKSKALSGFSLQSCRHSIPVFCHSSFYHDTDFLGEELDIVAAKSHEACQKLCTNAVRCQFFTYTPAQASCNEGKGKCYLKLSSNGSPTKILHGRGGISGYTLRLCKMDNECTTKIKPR
Target sequence (P03951 388-625 limits assumed): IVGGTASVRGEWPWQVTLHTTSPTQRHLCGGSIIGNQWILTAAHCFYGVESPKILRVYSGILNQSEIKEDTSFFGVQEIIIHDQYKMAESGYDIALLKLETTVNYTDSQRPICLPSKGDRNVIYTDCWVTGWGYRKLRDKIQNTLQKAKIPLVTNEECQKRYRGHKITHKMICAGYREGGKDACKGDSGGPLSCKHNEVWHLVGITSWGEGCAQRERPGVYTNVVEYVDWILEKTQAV
Thrombin inh: thrombin (human) inhibition; 0.26% of 220,000 active; alpha-thrombin, Boc-VPR-AMC fluorogenic substrate cleavage; P00734; inhibition, % at 5 µM;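 active means inhibition at or above 40%; inactive means inhibition below 40%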;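 further: 0% = enzyme with no compound and 100% = wells without enzyme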
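Material: human alpha-thrombin protein; Also added: Boc-VPR-AMC substrate, 15 µM final; Timing: enzyme reaction carried out at room temperature; Signal: fluorescence, ex 355 nm, em 460 nm; Measure: % inhibition of thrombin; Controls: enzyme without compound as high, wells lacking enzyme as low.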
FXIIa inh: blocks human coagulation factor XIIa protease activity. purified FXIIa, Boc-QGR-AMC fluorogenic substrate, 2 h. inhibition, % at 5 µM. 0.3% of 220,000 active; in the data active means inhibition above about 40%;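 further: 0% = enzyme with no compound and 100% = blank without enzyme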
m-calpain inh: calpain II (pig) inhibition; 0.37% of 220,000 active; inhibition, % at 16 µM; purified calpain II, fluorogenic peptide substrate, 30 min;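 active means inhibition above about 50%, limit read from the data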
An asterisk follows results filed as active; i = inactive; . = no result given. Rows were chosen to be rich in hits. Some 1.4% of all compounds tested hit in one or more screens of this group.

SMILES | KLK5 inh | FXIa inh 1536 | Thrombin inh | FXIIa inh | m-calpain inh
CCCCCCCCCC(=O)Nn1cnc2ccccc2c1=O | 70.0* | 31.5 | 1.6 | 52.0* | 30.6
O=C(O)c1ccccc1SCC(=O)N1CCCCC1 | -0.4 | 4.8 | 2.3 | 7.8 | 16.4
CCOC(=O)c1c(NC(=O)CSc2nnc(C)o2)sc(C)c1C | 8.3 | 2.3 | 0.6 | 9.4 | 4.0
CCOC(=O)C=C(C(=O)OCC)C(=O)OCC | . | 0.5 | -1.4 | 10.4 | 19.1
CCN(/N=C/c1ccc(Cl)cc1)c1cc(=O)n(C)c(=O)[nH]1 | 10.4 | 24.5 | 2.8 | 19.8 | 26.0
NC(=O)c1ccc(-n2nnnc2SCC(=O)Nc2ccccc2-c2ccccc2)cc1 | -9.0 | 1.2 | 4.1 | 14.2 | 64.6*
Fc1cccc(Cn2cc(C(=S)N3CCCCC3)c3ccccc32)c1 | -7.1 | -1.1 | 24.1 | 0.4 | 65.8*
O=C(NCCCn1ccnc1)c1ccccc1NS(=O)(=O)c1ccc(F)c(F)c1 | 86.5* | 4.5 | 16.9 | -4.7 | 0.6
O=C(C1CCCC1)N(c1ccccc1)C1C=CS(=O)(=O)C1 (stereo unspecified) | -5.2 | 1.4 | -1.6 | 12.9 | -1.3
O=C(Nc1cnn(Cc2ccc(F)cc2)c1)c1cc(-c2ccco2)on1 | -22.8 | 1.8 | -5.5 | 0.4 | -82.7
C=CCn1c(O)c(N=NC(=S)Nc2ccccc2F)c2cc(S(=O)(=O)N3CCOCC3)ccc21 | 20.3 | 34.5 | -2.0 | 54.8* | -147.6
O=C(Nc1cc(Cl)cc(Cl)c1)c1cnn2cccnc12 | 68.8* | 11.5 | 24.3 | 17.9 | -1.9
On1onc2c3cc(-c4ccccc4)nc3ccc21 | 10.8 | 3.7 | 2.1 | 7.1 | 82.5*
CCOC(=O)Cn1c(=O)cc(C)c2cccc(C)c21 | -5.5 | -6.5 | -1.0 | 1.7 | 73.5*
COc1ccc(CCNC(=O)Cn2nnc(-c3ccc(N4CCOCC4)cc3)n2)cc1OC | 126.1* | -9.4 | 1.8 | -6.4 | -36.9
CCC(=O)Oc1ccc2c(C)c(Cl)c(=O)oc2c1 | 17.1 | 6.2 | 47.0* | 31.9 | i
CCOC(=O)N1CCN(C(=O)CSCC(=O)Nc2nc(-c3ccc(OC)cc3)cs2)CC1 | -26.2 | -9.5 | -9.9 | -0.8 | -25.4
O=C(Nc1ccc(Cl)cc1)Nc1nc(-c2ccccc2O)cs1 | 35.2 | 53.2* | 18.8 | 29.4 | 9.8
COc1ccc(NC(=O)Nc2ccc(C)cc2OC(F)F)cc1OC | -16.6 | -18.0 | 26.4 | -3.6 | 53.1*
COc1cccc(/C=N/n2c(N)c(S(=O)(=O)c3cccs3)c3nc4ccccc4nc32)c1OC | 8.9 | 4.5 | 17.7 | 44.2* | -178.1
Cc1ccc(Cn2c(=N)c(C(=O)NCc3ccco3)cc3c(=O)n4ccccc4nc32)cc1 | 40.9* | 12.6 | 19.9 | 19.0 | -182.8
CON(C)c1nc(OCCNC(=O)OCc2ccc(Cl)cc2Cl)nc(N(C)C)n1 | -0.5 | -2.5 | 0.4 | 9.2 | -9.1
Cc1ccc(C(=O)N(Cc2ccccc2)C(C)(C)C)cc1C | -2.8 | -6.4 | -8.3 | -1.5 | 50.0*
O=[N+]([O-])c1cncc([N+](=O)[O-])c1Nc1ccccc1Cl | 16.0 | 30.1 | 11.5 | 44.1* | 17.1
CCOC(=O)/C(=N\Nc1cccc(C(F)(F)F)c1)N1CCOCC1 | 52.0* | 29.0 | 2.6 | 24.4 | 16.2
SMILES | KLK5 inh | FXIa inh 1536 | Thrombin inh | FXIIa inh | m-calpain inh
Cc1ccc(/C=C/C(=O)OCC(=O)Nc2cccc(S(=O)(=O)N(C)C)c2)o1 | -10.7 | 5.0 | 1.9 | 14.7 | 9.3
O=C(c1cn[nH]c1)N1CCc2c([nH]c3ccccc23)C1c1c(F)cccc1Cl (stereo unspecified) | 75.1* | 0.3 | 2.2 | 14.8 | -22.6
CCCOc1ccc(/C=N/NC(=O)C2CCCN2S(=O)(=O)c2ccc(Cl)cc2)cc1 (stereo unspecified) | 49.4* | 14.1 | 13.6 | 25.7 | 9.5
Cn1c(=O)n(C)c2cc([N+](=O)[O-])c(N3CCN(S(C)(=O)=O)CC3)cc21 | -21.5 | 4.0 | 0.2 | 13.9 | 10.5
COc1ccc(CCNC(=O)Cn2nnc(-c3cccc(OC)c3OC)n2)cc1OC | 4.9 | 2.4 | -13.8 | -8.9 | 11.6
O=C(NCc1cccc(Cl)c1)c1cccc(C(F)(F)F)c1 | -21.8 | 5.2 | -0.6 | 9.5 | 14.2
CC12CCC(c3c(C(=O)O)nn(-c4ccccc4)c31)C2(C)C (stereo unspecified) | 12.3 | 2.5 | -2.7 | 4.8 | 13.5
O=C(c1nc2nc(-c3ccccc3)cc(C(F)(F)F)n2n1)N1CCCCC1 | 63.8* | 12.7 | 22.4 | 16.2 | 1.6
COc1ccc(N/C(=N\c2nc(C)cc(C)n2)NC(C)=O)cc1OC | -5.2 | 1.0 | 50.2* | 12.6 | -33.4
CC(c1ccc(F)cc1)n1c(-c2cccs2)n[nH]c1=S (stereo unspecified) | 71.0* | 35.4 | 32.9 | . | -38.4
Cc1ccc(C)c(S(=O)(=O)N2CCCOC2CNC(=O)C(=O)NCc2cccnc2)c1 (stereo unspecified) | 42.8* | -7.7 | 12.6 | 34.1 | 2.4
O=C(O)CCCC(=O)N1CCN(C(c2ccccc2)c2ccccc2)CC1 | 51.8* | 6.9 | 16.0 | 5.8 | 14.9
CCOc1ccc(N2C(=O)c3cccnc3C2Nc2ccc(Cl)cc2)cc1 (stereo unspecified) | -0.5 | -6.2 | -6.1 | 8.0 | -11.1
Cc1ccccc1-n1c(SCC(=O)Nc2ccccc2)nc2nc3c(cc2c1=O)CCCC3 | -27.1 | -0.4 | -5.4 | 7.3 | -49.7
Cc1cc(/C(N)=N/OC(=O)c2ccc(Cl)cc2)no1 | 44.1* | -5.7 | -1.8 | 8.1 | 20.3
C/C(=N/OC(=O)c1ccc(C(F)(F)F)cc1)c1oc(C)nc1C | -2.6 | 3.1 | -0.6 | 11.4 | -16.2
CCS(=O)(=O)N1CCCC(c2nc(-c3cccc(OC)c3)no2)C1 (stereo unspecified) | 40.3* | 4.6 | 15.3 | 18.8 | -0.2
COc1cccc(CC(NC(C)=O)C(=O)NC2CCN(C(=O)C3CC3)CC2)c1OC (stereo unspecified) | -4.2 | -0.4 | 6.8 | 7.2 | -23.7
Cc1cc(C)c2[nH]c(=O)c(CN(Cc3cccs3)C(=S)NCC3CCCO3)cc2c1 (stereo unspecified) | -14.1 | 3.4 | -2.9 | 5.2 | -48.0
O=C(COC(=O)CNS(=O)(=O)/C=C/c1ccccc1)Nc1cc(S(=O)(=O)N2CCCCC2)ccc1Cl | 7.7 | 8.0 | 11.4 | 31.7 | 14.4
CCOCCn1c(CN2CCOCC2)nc2c1c(=O)[nH]c(=O)n2C | 40.6* | -6.7 | -5.5 | 1.9 | -13.8
COC(=O)c1ccc(OC)c(CSc2nnc(COc3ccccc3)o2)c1 | 2.7 | 6.3 | -2.7 | 6.7 | 11.9
CCOC(=O)CC1C(=O)NCCN1Cc1cccc(C(F)(F)F)c1 (stereo unspecified) | 40.3* | -8.1 | -6.8 | -3.8 | 10.2
CCOc1ccccc1Nc1nnc(C)c(=O)[nH]1 | 6.4 | -0.2 | 0.4 | 11.2 | -5.0
CC(=O)N1CCCc2cc(S(=O)(=O)N3CCc4ccccc4C3)ccc21 | -1.9 | 1.1 | -6.3 | 10.1 | 25.4
N/C(=N\OC(=O)c1cccc(Cn2cc(C(F)(F)F)ccc2=O)c1)c1ccc(Cl)cc1 | 51.8* | 35.2 | 15.3 | 33.9 | 23.8
